SMILES strings stand for the structures. Converted amounts (≈) assume the structure as drawn.

Data on 2 compounds can be found in ChEMBL document CHEMBL4024765 (J Med Chem, 2017).

Data set [1] concerns Plasmodium falciparum. As to the kind of experiment: Resistance index, ratio of IC50 for chloroquine-resistant synchronized trophozoite stage of Plasmodium falciparum Dd2 to IC50 for chloroquine-sensitive synchronized trophozoite stage of Plasmodium falciparum NF54. It is filed as functional.
A short description of data set [2]: Kinetic solubility of compound in simulating fasting state biorelevant media at pH 6.5 after 2 hrs by shake flask method. It is filed as physicochemical. As to conditions: fasted-state simulating biorelevant medium, read-out: Kinetic_solubility.
A short description of data set [3]: n-Octanol-buffer distribution coefficient, log D of the compound at pH 5 incubated for 4 hrs by UV-vis based shake flask method. The class given is physicochemical.
The nature of data set [4]: n-Octanol-buffer distribution coefficient, log D of the compound at pH 7.4 […] by HPLC based shake flask method. The class given is physicochemical.
The test system of data set [5] is Plasmodium falciparum. Description: Antiplasmodial activity against chloroquine-sensitive synchronized trophozoite stage of Plasmodium falciparum NF54 after 48 hrs by NBT dye based LDH assay. It is filed as functional. The following applies: NF54, 48 h.
In data set [6] the test system is Plasmodium falciparum. Description: Antiplasmodial activity against chloroquine-resistant synchronized trophozoite stage of Plasmodium falciparum Dd2 after 48 hrs by NBT dye based LDH assay. The following applies: Dd2, 48 h. It is filed as functional.
Data set [7] relates to Plasmodium falciparum. As to the kind of experiment: Antiplasmodial activity against chloroquine-resistant synchronized trophozoite stage of Plasmodium falciparum 7G8 after 48 hrs by NBT dye based LDH assay. It is filed as functional. As to conditions: 7G8, 48 h.
A further data set concerns CHO. Description: Cytotoxicity against CHO cells by MTT assay. It is filed as cell-based. As to conditions: Cricetulus griseus. The method in brief:
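MTT assay on CHO cells. DMSO stock diluted in complete medium; 10-fold serial dilutions, 6 concentrations from 100 to 0.001 μg/mL; emetine reference; triplicate on each occasion. IC50 from non-linear fit of full dose-response curves.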

The subject of data set [8] is Plasmodium falciparum. As to the kind of experiment: Resistance index, ratio of IC50 for chloroquine-resistant synchronized trophozoite stage of Plasmodium falciparum 7G8 to IC50 for chloroquine-sensitive synchronized trophozoite stage of Plasmodium falciparum NF54. The class given is functional.
Data set [9] can be described thus: Selectivity index, ratio of IC50 for CHO cells to IC50 for chloroquine-sensitive synchronized trophozoite stage of Plasmodium falciparum NF54. The class given is toxicity. As to conditions: hamster; read-out: Ratio IC50.
In another data set the test system is Plasmodium berghei. Description: Antimalarial activity against chloroquine-sensitive Plasmodium berghei ANKA infected in C57BL/6 mouse assessed as supression of parasitemia at 30 mg/kg, po administered for 4 consecutive days starting at 2 hrs post infection by peter's test relative to control. It is filed as functional. The method in brief: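 P. berghei ANKA passaged in C57BL/6 donor; test mice infected ip with 200 μL of 1 × 10⁷ parasitized erythrocytes in PBS. Oral dosing 30 mg/kg at 2 h post-infection, then daily D0–D3; PBS-dosed controls. Parasitemia read on D4 from Giemsa-stained, methanol-fixed tail thin films; suppression relative to control.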

A short description of data set [10]: Half life in BALB/c mouse liver microsomes at 1 uM in presence of NADPH by LC-MS/MS analysis. It is filed as ADME, microsome. The method, boiled down:
(§1)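 Compound at 1 μM with 0.35 mg/ml male BALB/c mouse liver microsomes, 1 mM NADPH, 100 mM phosphate pH 7.4, 37 °C, 30 min; triplicate. Stopped by ice-cold acetonitrile with carbamazepine internal standard; parent loss by LC-MS/MS (ESI positive, MRM) as % remaining; scan data screened for putative metabolite fragments.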

Data set [11] in a line: Intrinsic clearance in BALB/c mouse liver microsomes at 1 uM in presence of NADPH by LC-MS/MS analysis. The class given is ADME, microsome. As to conditions: read-out: CLH. The method in brief: as §1
The nature of data set [12]: Metabolic stability in BALB/c mouse liver microsomes assessed as parent compound remaining at 1 uM after 30 mins in presence of NADPH by LC-MS/MS analysis. It is filed as ADME, microsome. As to conditions: read-out: Stability. The method, boiled down: as §1
The subject of data set [13] is Plasmodium falciparum. Description: Increase in hemoglobin levels in chloroquine-sensitive synchronized ring stage of Plasmodium falciparum NF54 after 32 hrs by flow cytometric analysis. The class given is functional. The method in brief:
(§2)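 Sorbitol-synchronized (5%) ring-stage cultures exposed to compound at multiples of IC50 for 32 h; trophozoites freed with 0.05% saponin, PBS-washed, counted by hemocytometer and flow cytometry. Hypotonic lysis/sonication, then sequential SDS/pyridine fractionation into hemoglobin, free heme and hemozoin (SDS/NaOH) fractions; each measured by UV-vis as Fe(III) heme-pyridine complex.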

The test system of data set [14] is Plasmodium falciparum. As to the kind of experiment: Increase in free heme levels in chloroquine-sensitive synchronized ring stage of Plasmodium falciparum NF54 after 32 hrs by flow cytometric analysis. It is filed as functional. The method in brief: as §2
For data set [15], the system named is Plasmodium falciparum. As to the kind of experiment: Decrease in hemozoine formation in chloroquine-sensitive synchronized ring stage of Plasmodium falciparum NF54 after 32 hrs by flow cytometric analysis. The class given is functional. The method, boiled down:
as §2

The nature of data set [16]: Inhibition of beta hematin formation by detergent based assay. The method, boiled down: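 β-hematin formation from hematin in 1 M acetate buffer pH 4.9 with NP40 detergent, compound serially diluted from 20 mM DMSO stock; ~5 h at 37 °C. Free heme complexed with pyridine/acetone/HEPES pH 7.4 solution, absorbance at 405 nm; IC50 from dose-response curves.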
Data set [17] relates to Liver. Description: Drug metabolism in BALB/c mouse liver microsomes assessed as N-dealkylation on tertiary amine at 1 uM in presence of NADPH by mass spectrometric analysis. The class given is ADME, microsome. The method in brief:
as §1

For data set [18], the system named is Liver. Description: Drug metabolism in BALB/c mouse liver microsomes assessed as oxidation of quinoline core or pyridyl ring at 1 uM in presence of NADPH by mass spectrometric analysis. The class given is ADME, microsome. The method in brief: as §1
For data set [19], the system named is Liver. As to the kind of experiment: Drug metabolism in BALB/c mouse liver microsomes assessed as N-dealkylation with oxidative deamination at 1 uM in presence of NADPH by mass spectrometric analysis. The class given is ADME, microsome. The method, boiled down:
as §1

Data set [20] deals with Liver. As to the kind of experiment: Drug metabolism in BALB/c mouse liver microsomes assessed as aldehyde reduction at 1 uM in presence of NADPH by mass spectrometric analysis. It is filed as ADME, microsome. The method, boiled down: as §1
The test system of data set [21] is Liver. As to the kind of experiment: Drug metabolism in BALB/c mouse liver microsomes assessed as oxidation of aldehyde to carboxylic acid at 1 uM in presence of NADPH by mass spectrometric analysis. The class given is ADME, microsome. The method, boiled down: as §1
Data set [22] deals with Voltage-gated inwardly rectifying potassium channel KCNH2 (Homo sapiens, UniProt Q12809). As to the kind of experiment: Inhibition of human ERG expressed in CHO cells by automated patch clamp method. The class given is cell-based.
Chain of Voltage-gated inwardly rectifying potassium channel KCNH2 (Q12809 whole entry): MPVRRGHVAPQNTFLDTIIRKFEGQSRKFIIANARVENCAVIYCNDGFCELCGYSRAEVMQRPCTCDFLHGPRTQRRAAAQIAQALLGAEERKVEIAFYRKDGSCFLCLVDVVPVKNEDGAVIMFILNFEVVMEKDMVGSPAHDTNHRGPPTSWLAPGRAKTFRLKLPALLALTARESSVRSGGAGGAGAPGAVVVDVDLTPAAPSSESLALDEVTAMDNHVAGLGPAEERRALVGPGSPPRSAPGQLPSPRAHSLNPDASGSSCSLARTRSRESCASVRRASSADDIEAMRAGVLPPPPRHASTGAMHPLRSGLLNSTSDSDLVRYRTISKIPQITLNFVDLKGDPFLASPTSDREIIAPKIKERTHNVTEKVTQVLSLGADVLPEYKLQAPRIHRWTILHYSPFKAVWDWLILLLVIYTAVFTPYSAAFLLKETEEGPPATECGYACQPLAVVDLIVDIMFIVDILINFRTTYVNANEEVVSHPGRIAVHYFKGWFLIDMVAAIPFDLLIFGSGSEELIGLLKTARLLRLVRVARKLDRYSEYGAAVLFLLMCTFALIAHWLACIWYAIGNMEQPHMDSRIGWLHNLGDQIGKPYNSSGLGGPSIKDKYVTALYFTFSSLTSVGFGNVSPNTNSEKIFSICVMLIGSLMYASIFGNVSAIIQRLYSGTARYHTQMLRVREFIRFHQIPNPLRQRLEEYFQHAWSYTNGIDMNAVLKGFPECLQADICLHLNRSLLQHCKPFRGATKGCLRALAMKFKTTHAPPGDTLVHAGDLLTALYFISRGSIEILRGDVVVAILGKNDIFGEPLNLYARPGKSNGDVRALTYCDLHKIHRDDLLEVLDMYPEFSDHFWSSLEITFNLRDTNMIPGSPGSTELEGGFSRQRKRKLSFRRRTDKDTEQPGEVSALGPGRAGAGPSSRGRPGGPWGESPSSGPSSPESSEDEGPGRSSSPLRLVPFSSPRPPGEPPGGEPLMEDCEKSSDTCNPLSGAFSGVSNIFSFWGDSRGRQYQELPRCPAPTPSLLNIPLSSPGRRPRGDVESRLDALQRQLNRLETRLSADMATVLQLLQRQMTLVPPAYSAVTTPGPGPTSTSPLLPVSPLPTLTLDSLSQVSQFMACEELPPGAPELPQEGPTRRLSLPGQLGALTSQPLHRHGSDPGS

Consider `CN(Cc1ccccn1)Cc1ccccc1CNc1ccnc2cc(C#N)ccc12`, for which the “Ratio IC50” value in the data set on Plasmodium falciparum [1] came out at 1.3; in the data set with Plasmodium falciparum [8], 2.4. Moreover, in [2], the solubility kinetic at 2 h is 172 µM (≈ 67.8 µg/mL). For the same compound, the logD at 4 h in data set [3] amounted to 0.81. The compound also returned a logD in data set [4] of 3.8. Further, the IC50 in the data set on Plasmodium falciparum [5] amounted to 127 nM; in the data set with Plasmodium falciparum [6], 162 nM; in the data set with Plasmodium falciparum [7], 307 nM; in the data set with CHO, 27600 nM; in data set [16], 16600 nM. Further, the selectivity ratio in [9] was determined as 218. The Activity in the data set with Plasmodium berghei was 47.1%; with Plasmodium falciparum [13], “Dose-dependent effect”; in the data set with Plasmodium falciparum [14] it was “Dose-dependent effect”; in the data set on Plasmodium falciparum [15], “Dose-dependent effect”. Besides, the half-life at 1 µM in [10] worked out at 5.35 min. For the same compound, the CLint scaled at 1 µM in data set [11] was 1250 mL/min/kg. Moreover, in data set [12], the remaining at 0.5 h, 1 µM amounted to 2.08%. In addition, the Drug metabolism entry in the data set on Liver [17], with Liver [18], in the data set with Liver [19], in the data set on Liver [20] and in the data set with Liver [21] was “Metabolite_Detected” in each case.

As for `CN(Cc1ccccn1)Cc1ccccc1CNc1ccnc2cc(Cl)ccc12`, the entries for the “Ratio IC50” value in the data set on Plasmodium falciparum [1] and in the data set on Plasmodium falciparum [8] were 2.5 and 3.4, respectively. The solubility kinetic at 2 h in data set [2] was 165 µM (≈ 66.4 µg/mL). The compound also displayed a logD at 4 h in [3] of 0.9. Further, the logD in data set [4] stood at 3.79. The IC50 in the data set with Plasmodium falciparum [5] came to 54.4 nM; in the data set with Plasmodium falciparum [6], 137 nM; with Plasmodium falciparum [7], 184 nM; with CHO, 40200 nM; in data set [16] it was 17900 nM; in data set [22], 870 nM. In addition, in data set [9], the selectivity ratio was 740. Moreover, the Activity in the data set with Plasmodium berghei was 82.4%; in the data set on Plasmodium falciparum [13], “Dose-dependent effect”; in the data set on Plasmodium falciparum [14], “Dose-dependent effect”; with Plasmodium falciparum [15], “Dose-dependent effect”. The half-life at 1 µM in [10] was 5.49 min. Besides, the CLint scaled at 1 µM in data set [11] was determined as 1220 mL/min/kg. Also, in data set [12], the remaining at 0.5 h, 1 µM came to 2.32%. The Drug metabolism entry in the data set on Liver [17], with Liver [18], in the data set on Liver [19], with Liver [20] and in the data set with Liver [21] was “Metabolite_Detected” each time.
